How the values were obtained:
Type in all cases: functional, cell-based
[1] = system: SMMC-7721; experiment: Cytotoxicity against human SMMC7721 cells after 48 hrs by MTT assay
Outline: (§1)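 Cells grown in RPMI1640 or DMEM with 10% FBS at 37 °C under 5% CO2. Adherent lines (A-549, MCF-7, SMMC-7721, SW480) were allowed 12 h to attach before dosing. Suspension HL-60 cells were seeded just before dosing at an initial 1 × 10^5 cells/mL. Compounds in DMSO at 0.0625, 0.32, 1.6, 8 and 40 μmol, in triplicate, for 48 h. MTT read-out. Cisplatin and vinorelbine were the positive controls.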

[2] = system: HL-60; experiment: Cytotoxicity against human HL60 cells after 48 hrs by MTT assay; outline: as §1
[3] = system: SW480; experiment: Cytotoxicity against human SW480 cells after 48 hrs by MTT assay; outline: as §1
[4] = system: MCF7; experiment: Cytotoxicity against human MCF7 cells after 48 hrs by MTT assay; outline: as §1
[5] = system: A549; experiment: Cytotoxicity against human A549 cells after 48 hrs by MTT assay; outline: as §1

| Structure (SMILES) | IC50 [1] [µmol] | IC50 [2] [µmol] | IC50 [3] [µmol] | IC50 [4] [µmol] | IC50 [5] [µmol] |
| --- | --- | --- | --- | --- | --- |
| COc1cc(O)c2c(c1O)C/C(C)=C\CC[C@@]1(C)O[C@@H]1C2=O | 24.7 | 5.6 | > 40 | 24.6 | 16.4 |
| COc1cc(O)c2c(c1O)C[C@]1(C)O[C@@H]1CC[C@@]1(C)O[C@@H]1C2=O | 11.3 | 4 | 14.2 | 16.1 | 4.2 |
| COc1cc(O)c2c(c1O)C/C(C)=C\[C@@H](O)C[C@@]1(C)O[C@@H]1C2=O | 14.9 | 17.8 | 21.1 | 21 | 6.5 |
